Reference: ChEMBL document CHEMBL1157032, “Synthesis and antimicrobial activity of novel pyrazolo[3,4-d]pyrimidin derivatives” (2010)
Values after ≈ are worked out from the molar mass of the structure shown. Active and inactive are the calls of the source. No cut-off for these calls is given here.

Experiments:
Type in all cases: functional
Klebsiella pneumoniae [1] = assay: Antimicrobial activity against Klebsiella pneumoniae NCIM 2957 at MIC after 24 hrs by agar diffusion method
Method in brief: (§1)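 Agar well diffusion on Mueller Hinton agar seeded with 0.1 mL of a 10⁵ cfu/mL bacterial suspension in 0.85% sterile saline. 6 mm wells received 0.1 mL of each compound dilution in DMSO (1% DMSO; DMSO alone as control). Plates were incubated 24 h at 37 ± 0.5 °C. Read-out was zone of inhibition in mm. MIC was taken as the lowest concentration giving complete growth inhibition.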

Aspergillus niger [2] = assay: Antimicrobial activity against Aspergillus niger MTCC 1781 after 48 hrs; conditions: MTCC 1781, 48 h
Method in brief: (§2)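 Fungal spore suspensions in sterile distilled water were adjusted to 10⁶ cfu/mL, and 0.1 mL was spread on Sabouraud dextrose agar. 6 mm wells were filled with 0.1 mL of compound dilution in DMSO (1% DMSO; DMSO-only control). Plates were incubated 48 h at 28 ± 0.2 °C, and inhibition zones were measured in mm. MIC was the lowest concentration completely inhibiting growth.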

Staphylococcus aureus [3] = assay: Antimicrobial activity against Staphylococcus aureus MTCC 96 after 24 hrs; conditions: MTCC 96, 24 h; method in brief: as §1
Bacillus subtilis [4] = assay: Antimicrobial activity against Bacillus subtilis MTCC 1789 after 24 hrs; conditions: MTCC 1789, 24 h; method in brief: as §1
Candida albicans [5] = assay: Antimicrobial activity against Candida albicans MTCC 227 at MIC after 48 hrs by agar diffusion method; method in brief: as §2
Aspergillus niger [6] = assay: Antimicrobial activity against Aspergillus niger MTCC 1781 at MIC after 48 hrs by agar diffusion method; method in brief: as §2
Trichoderma viride [7] = assay: Antimicrobial activity against Trichoderma viride MTCC 167 after 48 hrs; conditions: MTCC 167, 48 h; method in brief: as §2
Aspergillus flavus [8] = assay: Antimicrobial activity against Aspergillus flavus MTCC 2501 at MIC after 48 hrs by agar diffusion method; method in brief: as §2
Staphylococcus aureus [9] = assay: Antimicrobial activity against Staphylococcus aureus MTCC 96 at MIC after 24 hrs by agar diffusion method; method in brief: as §1
Trichoderma viride [10] = assay: Antimicrobial activity against Trichoderma viride MTCC 167 at MIC after 48 hrs by agar diffusion method; method in brief: as §2
Penicillium chrysogenum [11] = assay: Antimicrobial activity against Penicillium chrysogenum MTCC 1996 after 48 hrs; conditions: MTCC 1996, 48 h; method in brief: as §2
Priestia megaterium [12] = assay: Antimicrobial activity against Bacillus megaterium MTCC 1684 after 24 hrs; conditions: MTCC 1684, 24 h; method in brief: as §1
Serratia marcescens [13] = assay: Antimicrobial activity against Serratia marcescens MTCC 86 after 24 hrs; conditions: MTCC 86, 24 h; method in brief: as §1
Proteus vulgaris [14] = assay: Antimicrobial activity against Proteus vulgaris MTCC 1771 at MIC after 24 hrs by agar diffusion method; method in brief: as §1
Serratia marcescens [15] = assay: Antimicrobial activity against Serratia marcescens MTCC 86 at MIC after 24 hrs by agar diffusion method; method in brief: as §1
Pseudomonas aeruginosa = assay: Antimicrobial activity against Pseudomonas aeruginosa MTCC 2488 after 24 hrs; conditions: MTCC 2488, 24 h; method in brief: as §1
Bacillus subtilis [16] = assay: Antimicrobial activity against Bacillus subtilis MTCC 1789 at MIC after 24 hrs by agar diffusion method; method in brief: as §1
Candida albicans [17] = assay: Antimicrobial activity against Candida albicans MTCC 227 after 48 hrs; conditions: MTCC 227, 48 h; method in brief: as §2
Klebsiella pneumoniae [18] = assay: Antimicrobial activity against Klebsiella pneumoniae NCIM 2957 after 24 hrs; conditions: NCIM 2957, 24 h; method in brief: as §1
Escherichia coli [19] = assay: Antimicrobial activity against Escherichia coli MTCC 1650 after 24 hrs; conditions: MTCC 1650, 24 h; method in brief: as §1
Penicillium chrysogenum [20] = assay: Antimicrobial activity against Penicillium chrysogenum MTCC 1996 at MIC after 48 hrs by agar diffusion method; method in brief: as §2
Priestia megaterium [21] = assay: Antimicrobial activity against Bacillus megaterium MTCC 1684 at MIC after 24 hrs by agar diffusion method; method in brief: as §1
Escherichia coli [22] = assay: Antimicrobial activity against Escherichia coli MTCC 1650 at MIC after 24 hrs by agar diffusion method; method in brief: as §1
Proteus vulgaris [23] = assay: Antimicrobial activity against Proteus vulgaris MTCC 1771 after 24 hrs; conditions: MTCC 1771, 24 h; method in brief: as §1
Aspergillus flavus [24] = assay: Antimicrobial activity against Aspergillus flavus MTCC 2501 after 48 hrs; conditions: MTCC 2501, 48 h; method in brief: as §2

| Structure (SMILES) | inhibition zone (IZ) (Klebsiella pneumoniae [1]) | MIC (Aspergillus niger [2]) [µg/mL] | MIC (Staphylococcus aureus [3]) [µg/mL] | MIC (Bacillus subtilis [4]) [µg/mL] | inhibition zone (IZ) (Candida albicans [5]) [mm] | inhibition zone (IZ) (Aspergillus niger [6]) | MIC (Trichoderma viride [7]) [µg/mL] | inhibition zone (IZ) (Aspergillus flavus [8]) | inhibition zone (IZ) (Staphylococcus aureus [9]) | inhibition zone (IZ) (Trichoderma viride [10]) [mm] | MIC (Penicillium chrysogenum [11]) [µg/mL] | MIC (Priestia megaterium [12]) [µg/mL] | MIC (Serratia marcescens [13]) [µg/mL] | inhibition zone (IZ) (Serratia marcescens [15]) [mm] | MIC (Pseudomonas aeruginosa) [µg/mL] | inhibition zone (IZ) (Bacillus subtilis [16]) | MIC (Candida albicans [17]) [µg/mL] | MIC (Klebsiella pneumoniae [18]) [µg/mL] | MIC (Escherichia coli [19]) [µg/mL] | inhibition zone (IZ) (Penicillium chrysogenum [20]) | further results |
| --- | --- | --- | --- | --- | --- | --- | --- | --- | --- | --- | --- | --- | --- | --- | --- | --- | --- | --- | --- | --- | --- |
| Nc1n[nH]c2nc3scc(-c4cc(Cl)cc(Br)c4O)n3c(=O)c12 | 9 mm | 250 (≈ 606 µM) | 50 (≈ 121 µM) | 50 (≈ 121 µM) | 16 | inactive | 250 (≈ 606 µM) | 11 mm | 16 mm | 26 | 250 (≈ 606 µM) | 50 (≈ 121 µM) | 50 (≈ 121 µM) | 15 | 50 (≈ 121 µM) | inactive | 250 (≈ 606 µM) | 50 (≈ 121 µM) | 50 (≈ 121 µM) | 28 mm | inhibition zone (IZ) (Proteus vulgaris [14]): inactive; inhibition zone (IZ) (Priestia megaterium [21]): inactive; inhibition zone (IZ) (Escherichia coli [22]): 11 mm; MIC (Proteus vulgaris [23]): 50 µg/mL (≈ 121 µM); MIC (Aspergillus flavus [24]): 250 µg/mL (≈ 606 µM) |
| Nc1n[nH]c2nc3scc(-c4cc(Cl)ccc4O)n3c(=O)c12 | 13 mm | 250 (≈ 749 µM) | 50 (≈ 150 µM) | 50 (≈ 150 µM) | 12 | 16 mm | 250 (≈ 749 µM) | 11 mm | 31 mm | 27 | 250 (≈ 749 µM) | 50 (≈ 150 µM) | 50 (≈ 150 µM) | 18 | 50 (≈ 150 µM) | 10 mm | 250 (≈ 749 µM) | 50 (≈ 150 µM) | 50 (≈ 150 µM) | 25 mm | inhibition zone (IZ) (Proteus vulgaris [14]): 9 mm; inhibition zone (IZ) (Priestia megaterium [21]): 12 mm; inhibition zone (IZ) (Escherichia coli [22]): inactive; MIC (Proteus vulgaris [23]): 50 µg/mL (≈ 150 µM); MIC (Aspergillus flavus [24]): 250 µg/mL (≈ 749 µM) |
| Nc1n[nH]c2nc3scc(-c4ccccc4O)n3c(=O)c12 | inactive | 250 (≈ 835 µM) | 50 (≈ 167 µM) | 50 (≈ 167 µM) | 18 | 10 mm | 250 (≈ 835 µM) | inactive | 12 mm | 20 | 250 (≈ 835 µM) | 50 (≈ 167 µM) | 50 (≈ 167 µM) | 16 | 50 (≈ 167 µM) | inactive | 250 (≈ 835 µM) | 50 (≈ 167 µM) | 50 (≈ 167 µM) | inactive | inhibition zone (IZ) (Priestia megaterium [21]): inactive; inhibition zone (IZ) (Escherichia coli [22]): inactive; MIC (Proteus vulgaris [23]): 50 µg/mL (≈ 167 µM); MIC (Aspergillus flavus [24]): 250 µg/mL (≈ 835 µM) |
| Nc1n[nH]c2nc3scc(-c4ccc(Cl)cc4)n3c(=O)c12 | 15 mm | 250 (≈ 787 µM) | 50 (≈ 157 µM) | 50 (≈ 157 µM) | 13 | 12 mm | 250 (≈ 787 µM) | 23 mm | inactive | 20 | 250 (≈ 787 µM) | 50 (≈ 157 µM) | 50 (≈ 157 µM) | 21 | 50 (≈ 157 µM) | 10 mm | 250 (≈ 787 µM) | 50 (≈ 157 µM) | 50 (≈ 157 µM) | 26 mm | inhibition zone (IZ) (Priestia megaterium [21]): inactive; inhibition zone (IZ) (Escherichia coli [22]): inactive; MIC (Proteus vulgaris [23]): 50 µg/mL (≈ 157 µM); MIC (Aspergillus flavus [24]): 250 µg/mL (≈ 787 µM) |
| Nc1n[nH]c2nc3scc(-c4ccc([N+](=O)[O-])cc4)n3c(=O)c12 | 13 mm | 250 (≈ 761 µM) | 50 (≈ 152 µM) | 50 (≈ 152 µM) | 21 | inactive | 250 (≈ 761 µM) | 16 mm | 31 mm | 29 | 250 (≈ 761 µM) | 50 (≈ 152 µM) | 50 (≈ 152 µM) | 16 | 50 (≈ 152 µM) | inactive | 250 (≈ 761 µM) | 50 (≈ 152 µM) | 50 (≈ 152 µM) | 32 mm | inhibition zone (IZ) (Proteus vulgaris [14]): inactive; inhibition zone (IZ) (Priestia megaterium [21]): inactive; inhibition zone (IZ) (Escherichia coli [22]): 10 mm; MIC (Proteus vulgaris [23]): 50 µg/mL (≈ 152 µM); MIC (Aspergillus flavus [24]): 250 µg/mL (≈ 761 µM) |
